Laboratory results taken from ChEMBL document CHEMBL1127561, “Novel spirosuccinimide aldose reductase inhibitors derived from isoquinoline-1,3-diones: 2-[(4-bromo-2-fluorophenyl)methyl]-6- fluorospiro[isoquinoline-4(1H),3'-pyrrolidine]-1,2',3,5'(2H)-tetrone and congeners. 1” (J Med Chem, 1994).
Values belong to the compound of their own block, whether it stands above or below them. Calls of active or inactive are those of the source. The calls are words filed in the database; no cut-off is given here.

Columns and labels:
[1] = target: Aldo-keto reductase family 1 member B1 (Bos taurus) (UniProt P16116); test: Inhibition of aldose reductase activity in a partially purified bovine lens preparation at 10e-7 M
Procedure, shortened: (§1)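 Partially purified bovine lens aldose reductase (ammonium sulfate fractionation). NADPH oxidation read at 340 nm, 37 °C, in 30 mM sodium phosphate pH 6.2, 0.2 M LiSO4, […], 1% DMSO. Enzyme was preincubated with inhibitor for 5 min, then the reaction was started with 5 mM DL-glyceraldehyde. Duplicates; IC50 from linear regression of log concentration vs percent inhibition.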

[2] = target: Aldo-keto reductase family 1 member B1 (Bos taurus) (UniProt P16116); test: Inhibition of aldose reductase activity in a partially purified bovine lens preparation at 4*10e-8 M; procedure, shortened: as §1
[3] = system: Rattus norvegicus; test: Percentage Inhibition of galactitol accumulation in the sciatic nerve of rats fed with the dose of 0.5 mg/kg/day; type: functional
Procedure, shortened: (§2)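 Male Sprague-Dawley rats (70-90 g), six per group, fed 20% galactose chow with compound in the diet for 4 days; glucose-fed controls. After a 3-h fast, lens or sciatic nerve galactitol was measured as nmol/mg wet weight. Percent inhibition vs galactose-fed controls, mean ± SEM; ANOVA with Dunnett's test.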

[4] = target: Aldo-keto reductase family 1 member B1 (Bos taurus, UniProt P16116); test: In vitro inhibition of aldose reductase activity in a partially purified bovine lens preparation
[5] = Log P value by using Octanol / pH 7.4 buffer; type: physicochemical
Procedure, shortened: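 Partition measured between octanol and pH 7.4 buffer.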

[6] = system: Rattus norvegicus; test: Percentage Inhibition of galactitol accumulation in the lens of rats fed with the dose of 1.1 mg/kg/day; type: functional; settings: Lens of camera-type eye; procedure, shortened: as §2
[7] = system: Rattus norvegicus; test: Percentage Inhibition of galactitol accumulation in the lens of rats fed with the dose of 3.0 mg/kg/day; type: functional; settings: Lens of camera-type eye; procedure, shortened: as §2
[8] = system: Rattus norvegicus; test: Percentage Inhibition of galactitol accumulation in the sciatic nerve of rats fed with the dose of 1.1 mg/kg/day (values are mean of six animals, p<0.01); type: functional; procedure, shortened: as §2
[9] = Half-life In vitro; type: ADME
[10] = organism: Rattus norvegicus; test: Percentage Inhibition of galactitol accumulation in the sciatic nerve of rats
[11] = system: Rattus norvegicus; test: Percentage Inhibition of galactitol accumulation in the lens of rats fed with the dose of 0.9 mg/kg/day; type: functional; settings: Lens of camera-type eye; procedure, shortened: as §2
[12] = system: Rattus norvegicus; test: Percentage Inhibition of galactitol accumulation in the sciatic nerve of rats fed with the dose of 0.9 mg/kg/day; type: functional; procedure, shortened: as §2
[13] = organism: Rattus norvegicus; test: Dose at which the tissue level of polyol accumulation was reduced by 50% was evaluated for 4 days in lens; type: functional; settings: Lens of camera-type eye, 96 h
Procedure, shortened: (§3)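 Male Sprague-Dawley rats (70-90 g, six per group) fed chow with 20% galactose and compound in the diet for 4 or 14 days. After a 3-h fast, lens and sciatic nerve were removed and frozen, and galactitol was quantitated in nmol/mg wet weight. ED50 from nonlinear regression of log dose vs tissue polyol.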

[14] = organism: Rattus norvegicus; test: Dose at which the tissue level of polyol accumulation was reduced by 50% was evaluated for 4 days in sciatic nerve; type: functional; settings: 96 h; procedure, shortened: as §3
[15] = organism: Rattus norvegicus; test: Dose at which the tissue level of polyol accumulation was reduced by 50% was evaluated for 14 days in RBC; type: functional; settings: 336 h
Procedure, shortened: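 Male Sprague-Dawley rats (200-250 g, 12 per group) made diabetic with streptozocin 60 mg/kg iv in cold 0.03 M citrate pH 4.5; plasma glucose kept between 300 and 550 mg/dl. Compound was suspended in 2% Tween 80/saline and gavaged daily for 14 days. On day 15, RBC, lens and sciatic nerve polyol was measured. ED50 by nonlinear regression of log dose.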

[16] = system: Rattus norvegicus; test: Percentage Inhibition of galactitol accumulation in the sciatic nerve of rats fed with the dose of 4.0 mg/kg/day; type: functional; settings: read-out: Inhibition; procedure, shortened: as §2
[17] = organism: Rattus norvegicus; test: Dose at which the tissue level of polyol accumulation was reduced by 50% was evaluated for 14 days in sciatic nerve; type: functional; procedure, shortened: as §3
[18] = system: Rattus norvegicus; test: Percentage Inhibition of galactitol accumulation in the lens of rats fed with the dose of 4.0 mg/kg/day; NS=Not significant; type: functional, organism-based; settings: Lens of camera-type eye; procedure, shortened: as §2
[19] = Compound was evaluated In vitro for inhibition of aldose reductase activity by 50% in rat RBC
Procedure, shortened: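 Rat (or dog) red blood cells from fasted male Sprague-Dawley rats (150-170 g, EDTA, aortic arch) or pooled beagle blood; 1 mL packed cells in 2 mL HBSS with 10 mM galactose plus inhibitor 1 to 5×10^-8 M, 3 h, 95% air/5% CO2, shaken. Erythrocyte galactitol measured; IC50 mean ± SD of three to six replicate experiments.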

[20] = organism: Rattus norvegicus; test: Dose at which the tissue level of polyol accumulation was reduced by 50% was evaluated for 12 days in lens; type: functional; settings: Lens of camera-type eye, 288 h
[21] = organism: Rattus norvegicus; test: Dose at which the tissue level of polyol accumulation was reduced by 50% was evaluated for 12 days in sciatic nerve; type: functional; settings: 288 h
[22] = system: Rattus norvegicus; test: Percentage Inhibition of galactitol accumulation in the sciatic nerve of rats fed with the dose of 0.6 mg/kg/day; type: functional; procedure, shortened: as §2
[23] = system: Rattus norvegicus; test: Percentage Inhibition of galactitol accumulation in the lens of rats fed with the dose of 0.6 mg/kg/day; NS=no significant; type: functional, organism-based; settings: Lens of camera-type eye; procedure, shortened: as §2
[24] = Rattus norvegicus, Sciatic nerve, 336 h, read-out: ED50

Structure (SMILES): CCCN1C(=O)c2ccccc2C2(CC(=O)NC2=O)C1=O (stereo not drawn)
inhibition [1]: 19%

Structure (SMILES): O=C1CC2(C(=O)N1)C(=O)N(Cc1ccc(Br)cc1F)C(=O)c1cccc(F)c12 (stereo not drawn)
inhibition in vivo at 0.5 mg/kg/day [3]: 52%
IC50 [4]: 21 nM

Structure (SMILES): COc1ccc2c(c1)C(=O)N(C)C(=O)C21CC(=O)NC1=O (stereo not drawn)
inhibition [1]: 55%
inhibition [2]: 41%

Structure (SMILES): O=C1CC2(C(=O)N1)C(=O)N(Cc1ccc(Br)cc1F)C(=O)c1ccc(C(F)(F)F)cc12 (stereo not drawn)
IC50 [4]: 38 nM

Structure (SMILES): COc1cc2c(cc1Cl)C1(CC(=O)NC1=O)C(=O)N(C)C2=O (stereo not drawn)
inhibition [1]: 84%
inhibition in vivo at 0.5 mg/kg/day [3]: 51%
inhibition [2]: 66%

Structure (SMILES): CN1C(=O)c2ccc([N+](=O)[O-])cc2C2(CC(=O)NC2=O)C1=O (stereo not drawn)
inhibition [1]: 71%
inhibition [2]: 53%

Structure (SMILES): O=C1C[C@@]2(C(=O)N1)C(=O)N(Cc1ccc(Br)cc1F)C(=O)c1ccc(F)cc12
half-life [9]: 0.5 h
IC50 [4]: 9 nM
ED50 [10]: 0.09 mg/kg

Structure (SMILES): O=C1CC2(C(=O)N1)C(=O)N(Cc1ccc(Br)cc1F)C(=O)c1cc(F)ccc12 (stereo not drawn)
IC50 [4]: 20 nM

Structure (SMILES): CN1C(=O)c2cc(Cl)ccc2C2(CC(=O)NC2=O)C1=O (stereo not drawn)
inhibition [1]: 61%
inhibition [2]: 34%

Structure (SMILES): CN1C(=O)c2ccc(C(F)(F)F)cc2C2(CC(=O)NC2=O)C1=O (stereo not drawn)
inhibition in vivo at 0.9 mg/kg/day [11]: 20%
inhibition [1]: 64%
inhibition [2]: 46%
inhibition in vivo at 0.9 mg/kg/day [12]: 38%

Structure (SMILES): O=C1CC2(C(=O)N1)C(=O)N(Cc1nc3ccccc3s1)C(=O)c1ccc(F)cc12 (stereo not drawn)
IC50 [4]: 18 nM

Structure (SMILES): CON1C(=O)c2ccc(Cl)cc2C2(CC(=O)NC2=O)C1=O (stereo not drawn)
inhibition [1]: 27%
inhibition [2]: 11%

Structure (SMILES): O=C1C[C@]2(C(=O)N1)C(=O)N(Cc1ccc(Br)cc1F)C(=O)c1ccccc12
half-life [9]: 4 h
IC50 [4]: 1000 nM

Structure (SMILES): COc1ccc2c(C(=S)N(C)CC(=O)O)cccc2c1C(F)(F)F [TOLRESTAT]
ED50 [13]: 128 mg/kg/day
ED50 [14]: 6.4 mg/kg/day
ED50 [15]: 1.9 mg/kg/day
ED50 [20]: 28 mg/kg/day
ED50 [17, 24]: 3.8 mg/kg/day
ED50 [21]: 4.5 mg/kg/day
IC50 [19]: 27.2 nM

Structure (SMILES): O=C1CC2(C(=O)N1)C(=O)N(Cc1ccc(Br)cc1F)C(=O)c1cc(Cl)ccc12 (stereo not drawn)
logD [5]: 3.51
inhibition in vivo at 0.6 mg/kg/day [22]: 63%
inhibition [23]: inactive
IC50 [4]: 33 nM

Now from value to compound, other results behind:

inhibition [1]: 89%
inhibition [2]: 84%
Structure (SMILES): CN1C(=O)c2cc(Cl)c(Cl)cc2C2(CC(=O)NC2=O)C1=O (stereo not drawn)

logD [5]: 0.58
inhibition [1]: 72%
inhibition [2]: 43%
Structure (SMILES): CN1C(=O)c2ccc(Cl)cc2C2(CC(=O)NC2=O)C1=O (stereo not drawn)
inhibition in vivo at 1.1 mg/kg/day [6]: 33%
inhibition in vivo at 0.5 mg/kg/day [3]: 54%
inhibition in vivo at 3 mg/kg/day [7]: 59%
inhibition in vivo at 1.1 mg/kg/day [8]: 75%

inhibition [1]: 17%
inhibition [2]: 19%
Structure (SMILES): CCCCN1C(=O)c2ccccc2C2(CC(=O)NC2=O)C1=O (stereo not drawn)

IC50 [4]: 17 nM
Structure (SMILES): O=C1CC2(C(=O)N1)C(=O)N(Cc1cccc(C(F)(F)F)c1)C(=O)c1ccccc12 (stereo not drawn)

IC50 [4]: 25 nM
Structure (SMILES): Cc1cccc(CN2C(=O)c3ccccc3C3(CC(=O)NC3=O)C2=O)c1 (stereo not drawn)

IC50 [4]: 30 nM
Structure (SMILES): COc1ccc2c(c1F)C1(CC(=O)NC1=O)C(=O)N(Cc1ccc(Br)cc1F)C2=O (stereo not drawn)
inhibition in vivo at 0.5 mg/kg/day [3]: 43%

logD [5]: 2.81
IC50 [4]: 14 nM
IC50 [19]: 26.9 nM
Structure (SMILES): O=C1CC2(C(=O)N1)C(=O)N(Cc1ccc(Br)cc1F)C(=O)c1ccc(F)cc12 (stereo not drawn)
ED50 [13]: 19 mg/kg/day
ED50 [14]: 0.3 mg/kg/day
inhibition in vivo at 0.5 mg/kg/day [3]: 83%
ED50 [15]: 0.25 mg/kg/day
inhibition in vivo at 4 mg/kg/day [16]: 95%
ED50 [17]: 0.1 mg/kg/day
ED50 [17, 24]: 0.09 mg/kg/day
inhibition [18]: inactive
